{
  "source": "ChEMBL document CHEMBL1921792",
  "about": "“Synthesis and anticonvulsant activity of trans- and cis-2-(2,6-dimethylphenoxy)-N-(2- or 4-hydroxycyclohexyl)acetamides and their amine analogs” (Bioorg Med Chem, 2011)",
  "key": {"Rattus norvegicus [1]": {"tested_on": "Rattus norvegicus", "experiment": "Neurotoxicity in rat assessed as neurological deficit at 30 mg/kg, po after 2 hrs […]", "type": "toxicity, organism-based", "parameters": "dose 30 mg/kg, route oral", "details": "in vivo", "summary_of_the_method": "(§1)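 Rats given the compound, suspended in 0.5% methylcellulose, by the stated route and dose. Neurological deficit was recorded at the listed times as ataxia and loss of placing response and muscle tone. Reported as number of rats showing toxicity/number tested.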"}, "Rattus norvegicus [2]": {"tested_on": "Rattus norvegicus", "experiment": "Neurotoxicity in rat assessed as neurological deficit at 62.5 mg/kg, po after 0.25 hrs", "type": "toxicity, organism-based", "parameters": "dose 62.5 mg/kg, route oral", "details": "in vivo", "summary_of_the_method": "(§2)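 Rats dosed orally with test agent suspended in 0.5% methylcellulose and observed for up to 24 h (time-to-peak-effect design). Neurological deficit was scored as ataxia with loss of placing response and muscle tone. Two rats per dose per time point; results given as number toxic/number tested.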"}, "Rattus norvegicus [3]": {"tested_on": "Rattus norvegicus", "experiment": "Neurotoxicity in rat assessed as neurological deficit at 500 mg/kg, po after 6 hrs", "type": "toxicity, organism-based", "parameters": "dose 500 mg/kg, route oral", "details": "in vivo", "summary_of_the_method": "as §2"}, "Rattus norvegicus [4]": {"tested_on": "Rattus norvegicus", "experiment": "Neurotoxicity in rat assessed as neurological deficit at 125 mg/kg, po after 0.5 hrs", "type": "toxicity, organism-based", "parameters": "dose 125 mg/kg, route oral", "details": "in vivo", "summary_of_the_method": "as §1"}, "Rattus norvegicus [5]": {"tested_on": "Rattus norvegicus", "experiment": "Neurotoxicity in rat assessed as neurological deficit at 125 mg/kg, po after 4 hrs", "type": "toxicity, organism-based", "parameters": "dose 125 mg/kg, route oral", "details": "in vivo", "summary_of_the_method": "as §1"}, "Rattus norvegicus [6]": {"tested_on": "Rattus norvegicus", "experiment": "Neurotoxicity in rat assessed as neurological deficit at 500 mg/kg, po after 0.25 hrs", "type": "toxicity, organism-based", "parameters": "dose 500 mg/kg, route oral", "details": "in vivo", "summary_of_the_method": "as §1"}, "Rattus norvegicus [7]": {"tested_on": "Rattus norvegicus", "experiment": "Neurotoxicity in rat assessed as neurological deficit at 500 mg/kg, po after 1 hr", "type": "toxicity, organism-based", "parameters": "dose 500 mg/kg, route oral", "details": "in vivo", "summary_of_the_method": "as §1"}, "Rattus norvegicus [8]": {"tested_on": "Rattus norvegicus", "experiment": "Neurotoxicity in rat assessed as neurological deficit at 62.5 mg/kg, po after 0.5 hrs", "type": "toxicity, organism-based", "parameters": "dose 62.5 mg/kg, route oral", "details": "in vivo", "summary_of_the_method": "as §2"}, "Mus musculus [9]": {"tested_on": "Mus musculus", "experiment": "Neurotoxicity in mouse assessed as inability to maintain equilibrium on rotarod at 300 mg/kg, ip after 0.5 hrs by rotarod test", "type": "toxicity, organism-based", "parameters": "dose 300 mg/kg, route intraperitoneal", "details": "in vivo", "summary_of_the_method": "(§3)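 Drug given ip to mice as a suspension in 0.5% methylcellulose. At the stated time after dosing, each mouse was placed on a 1 inch knurled rod turning at 6 rpm. Neurotoxicity = inability to stay balanced at least 1 min in each of three trials. Scored as animals toxic/animals tested in small groups.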"}, "Rattus norvegicus [10]": {"tested_on": "Rattus norvegicus", "experiment": "Neurotoxicity in rat assessed as neurological deficit at 500 mg/kg, po after 8 hrs", "type": "toxicity, organism-based", "parameters": "dose 500 mg/kg, route oral", "details": "in vivo", "summary_of_the_method": "as §2"}, "Mus musculus [11]": {"tested_on": "Mus musculus", "experiment": "Anticonvulsant activity in ip dosed mouse assessed as time to show peak effect of protection against maximal electric shock-induced seizures", "type": "functional", "summary_of_the_method": "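Time-to-peak-effect assay: MES protection read at 0.25–4 h after dosing. Mice ip (60–130 mg/kg), rats po (15 or 30 mg/kg) or ip (30 mg/kg). Groups of 4–8; result is protected/tested.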"}, "Rattus norvegicus [12]": {"tested_on": "Rattus norvegicus", "experiment": "Neurotoxicity in rat assessed as neurological deficit at 62.5 mg/kg, po after 2 hrs", "type": "toxicity, organism-based", "parameters": "dose 62.5 mg/kg, route oral", "details": "in vivo", "summary_of_the_method": "as §2"}, "Rattus norvegicus [13]": {"tested_on": "Rattus norvegicus", "experiment": "Neurotoxicity in rat assessed as neurological deficit at 125 mg/kg, po after 24 hrs", "type": "toxicity, organism-based", "parameters": "dose 125 mg/kg, route oral", "details": "in vivo", "summary_of_the_method": "as §1"}, "Rattus norvegicus [14]": {"tested_on": "Rattus norvegicus", "experiment": "Neurotoxicity in rat assessed as neurological deficit at 62.5 mg/kg, po after 4 hrs", "type": "toxicity, organism-based", "parameters": "dose 62.5 mg/kg, route oral", "details": "in vivo", "summary_of_the_method": "as §2"}, "Rattus norvegicus [15]": {"tested_on": "Rattus norvegicus", "experiment": "Neurotoxicity in rat assessed as neurological deficit at 500 mg/kg, po after 2 hrs", "type": "toxicity, organism-based", "parameters": "dose 500 mg/kg, route oral", "details": "in vivo", "summary_of_the_method": "as §1"}, "Rattus norvegicus [16]": {"tested_on": "Rattus norvegicus", "experiment": "Neurotoxicity in rat assessed as neurological deficit at 250 mg/kg, po after 0.25 hrs", "type": "toxicity, organism-based", "parameters": "dose 250 mg/kg, route oral", "details": "in vivo", "summary_of_the_method": "as §1"}, "Rattus norvegicus [17]": {"tested_on": "Rattus norvegicus", "experiment": "Neurotoxicity in rat assessed as neurological deficit at 250 mg/kg, po after 8 hrs", "type": "toxicity, organism-based", "parameters": "dose 250 mg/kg, route oral", "details": "in vivo", "summary_of_the_method": "as §1"}, "Rattus norvegicus [18]": {"tested_on": "Rattus norvegicus", "experiment": "Neurotoxicity in rat assessed as neurological deficit at 62.5 mg/kg, po after 6 hrs", "type": "toxicity, organism-based", "parameters": "dose 62.5 mg/kg, route oral", "details": "in vivo", "summary_of_the_method": "as §2"}, "Mus musculus [19]": {"tested_on": "Mus musculus", "experiment": "Neurotoxicity in mouse assessed as inability to maintain equilibrium on rotarod at 300 mg/kg, ip after 4 hrs by rotarod test", "type": "toxicity, organism-based", "parameters": "dose 300 mg/kg, route intraperitoneal", "details": "in vivo", "summary_of_the_method": "as §3"}, "Mus musculus [20]": {"species_on_record": "Mus musculus", "experiment": "Protective index, ratio of TD50 for neurotoxicity in mouse to ED50 for inhibition of maximal electroshock-induced seizures in mouse", "type": "functional"}, "Rattus norvegicus [21]": {"tested_on": "Rattus norvegicus", "experiment": "Neurotoxicity in rat assessed as neurological deficit at 62.5 mg/kg, po after 24 hrs", "type": "toxicity, organism-based", "parameters": "dose 62.5 mg/kg, route oral", "details": "in vivo", "summary_of_the_method": "as §2"}, "Mus musculus [22]": {"tested_on": "Mus musculus", "experiment": "Neurotoxicity in mouse assessed as inability to maintain equilibrium on rotarod at 130 mg/kg, ip after 0.5 hrs using rotarod test", "type": "toxicity, organism-based", "parameters": "dose 130 mg/kg, route intraperitoneal", "details": "in vivo", "summary_of_the_method": "as §3"}, "Mus musculus [23]": {"tested_on": "Mus musculus", "experiment": "Neurotoxicity in mouse assessed as inability to maintain equilibrium on rotarod at 130 mg/kg, ip after 2 hrs using rotarod test", "type": "toxicity, organism-based", "parameters": "dose 130 mg/kg, route intraperitoneal", "details": "in vivo", "summary_of_the_method": "as §3"}, "Rattus norvegicus [24]": {"tested_on": "Rattus norvegicus", "experiment": "Neurotoxicity in rat assessed as neurological deficit at 30 mg/kg, po after 1 hr […]", "type": "toxicity, organism-based", "parameters": "dose 30 mg/kg, route oral", "details": "in vivo", "summary_of_the_method": "as §1"}, "Rattus norvegicus [25]": {"tested_on": "Rattus norvegicus", "experiment": "Neurotoxicity in rat assessed as neurological deficit at 30 mg/kg, po after 0.25 hrs […]", "type": "toxicity, organism-based", "parameters": "dose 30 mg/kg, route oral", "details": "in vivo", "summary_of_the_method": "as §1"}, "Rattus norvegicus [26]": {"species_on_record": "Rattus norvegicus", "experiment": "Protective index, ratio of TD50 for neurotoxicity in rat to ED50 for inhibition of maximal electroshock-induced seizures in rat", "type": "functional"}, "Rattus norvegicus [27]": {"tested_on": "Rattus norvegicus", "experiment": "Neurotoxicity in rat assessed as neurological deficit at 125 mg/kg, po after 0.25 hrs", "type": "toxicity, organism-based", "parameters": "dose 125 mg/kg, route oral", "details": "in vivo", "summary_of_the_method": "as §1"}},
  "data": [
    {"smiles": "Cc1cccc(C)c1OCC(=O)NC1CCCCC1O.Cl", "note": "(racemic; 1)", "values": [
      {"measurement": "Activity", "setting": "Rattus norvegicus [1]", "result": "Non-toxic"},
      {"measurement": "Activity", "setting": "Rattus norvegicus [2]", "result": "Non-toxic"},
      {"measurement": "Activity", "setting": "Rattus norvegicus [3]", "result": "Non-toxic"},
      {"measurement": "Activity", "setting": "Rattus norvegicus [4]", "result": "Non-toxic"},
      {"measurement": "Activity", "setting": "Rattus norvegicus [5]", "result": "Non-toxic"},
      {"measurement": "Activity", "setting": "Rattus norvegicus [6]", "result": "Non-toxic"},
      {"measurement": "Activity", "setting": "Rattus norvegicus [7]", "result": "Non-toxic"},
      {"measurement": "Activity", "setting": "Rattus norvegicus [8]", "result": "Non-toxic"},
      {"measurement": "Activity", "setting": "Mus musculus [9]", "result": "Toxic"},
      {"measurement": "Activity", "setting": "Rattus norvegicus [10]", "result": "Non-toxic"},
      {"measurement": "Time", "setting": "Mus musculus [11]", "result": 0.25, "unit": "h"},
      {"measurement": "Activity", "setting": "Rattus norvegicus [12]", "result": "Non-toxic"},
      {"measurement": "Activity", "setting": "Rattus norvegicus [13]", "result": "Non-toxic"},
      {"measurement": "Activity", "setting": "Rattus norvegicus [14]", "result": "Non-toxic"},
      {"measurement": "Activity", "setting": "Rattus norvegicus [15]", "result": "Non-toxic"},
      {"measurement": "Activity", "setting": "Rattus norvegicus [16]", "result": "Non-toxic"},
      {"measurement": "Activity", "setting": "Rattus norvegicus [17]", "result": "Non-toxic"},
      {"measurement": "Activity", "setting": "Rattus norvegicus [18]", "result": "Non-toxic"},
      {"measurement": "Activity", "setting": "Mus musculus [19]", "result": "Non-toxic"},
      {"measurement": "Ratio TD50/ED50", "setting": "Mus musculus [20]", "result": 2.475},
      {"measurement": "Activity", "setting": "Rattus norvegicus [21]", "result": "Non-toxic"},
      {"measurement": "Activity", "setting": "Mus musculus [22]", "result": "Non-toxic"},
      {"measurement": "Activity", "setting": "Mus musculus [23]", "result": "Non-toxic"},
      {"measurement": "Activity", "setting": "Rattus norvegicus [24]", "result": "Non-toxic"},
      {"measurement": "Activity", "setting": "Rattus norvegicus [25]", "result": "Non-toxic"},
      {"measurement": "Ratio TD50/ED50", "setting": "Rattus norvegicus [26]", "result": ">21.218"},
      {"measurement": "Activity", "setting": "Rattus norvegicus [27]", "result": "Non-toxic"}
    ]}
  ]
}
